According to PMC7184160 (EBioMedicine, 2020):
pIC50: −log10 of the molar value. Read-outs that look alike come from different tables or passages of the source.

Key:
[1] = system: metastatic RCC; details: range over the agents, cited from earlier work
[2] = cited from earlier work
[3] = system: metastatic RCC; details: phase II, advanced RCC after one previous antiangiogenic therapy; cited from earlier work
[4] = cited from earlier work; remark: listed apart in the source
[5] = system: VEGFR2 (KDR), PDGFR, Flt3 and c-Kit; details: range over VEGFR2 (KDR), ref unpublished data; cited from earlier work
[6] = cited from earlier work; remark: listed apart in the source
[7] = plasma pharmacokinetics of vorolanib, X-297 and everolimus; type: in vivo; details: human, oral, t1/2z (half-life), range over cohorts, first single dose, vorolanib 100–200 mg in combination with everolimus 5 mg
[8] = phase 1 safety and tolerability of vorolanib plus everolimus; type: in vivo, human; details: in the combination, 22 patients
In short: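 Open-label, single-centre 3+3 escalation in Chinese patients with advanced ccRCC after failed standard therapy. Oral test compound at 100, 150 or 200 mg daily, given 4 h after partner drug at a fixed 5 mg daily, in 28-day cycles. AEs graded by CTCAE v4.03. Allowed changes: stepwise reduction 200→150→100 mg/day, partner drug 5 mg every other day, and interruption up to 4 weeks.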

[9] = cited from earlier work; remark: listed apart in the source
[10] = established second-line monotherapies, Discussion
[11] = second-line options for metastatic RCC
[12] = monotherapy 50–800 mg once daily

Which “median PFS” value [1, 10] does the source give for nivolumab here?
The value was 4.4–8.3 months.

What about the “median PFS” value [1, 11] of the same compound?
The value was 3.8–7.4 months.

With `COc1cc2nccc(Oc3ccc(NC(=O)C4(C(=O)Nc5ccc(F)cc5)CC4)cc3)c2cc1OC` [cabozantinib] as the compound, how does the “median PFS” value [1, 10] read?
Its value is 4.4–8.3 months.

And the “median PFS” value [1, 11]?
The value was 3.8–7.4 months.

Which “grade 3/4 AE diarrhea” value [2] does the source give for `CCN(CC)CCNC(=O)c1c(C)[nH]c(/C=C2\C(=O)Nc3ccc(F)cc32)c1C` [sunitinib] here?
The value was 5%.

And the “grade 3/4 AE fatigue” value [2]?
The value was 7%.

What about the “grade 3/4 AE hand-foot syndrome” value [2] of the same compound?
The value was 5%.

And the “grade 3/4 AE hypertension” value [2]?
Its value is 8%.

And the “grade 3/4 AE increased lipase” value [2]?
The value was 13%.

What about the “grade 3/4 AE lymphopenia” value [2] of the same compound?
The value was 12%.

What about the “grade 3/4 AE neutropenia” value [2] of the same compound?
The value was 11%.

And the “grade 3/4 AE vomiting” value [2]?
The value was 4%.

With `COc1cc2nccc(Oc3ccc(NC(=O)NC4CC4)c(Cl)c3)c2cc1C(N)=O` [lenvatinib] as the compound, how does the “median PFS” value [3] read?
The value was 7.4 months.

Which “median PFS” value [1, 10] does the source give for `CNC(=O)c1ccccc1Sc1ccc2c(/C=C/c3ccccn3)n[nH]c2c1` [axitinib] here?
The value was 4.4–8.3 months.

What about the “median PFS” value [1, 11] of the same compound?
Its value is 3.8–7.4 months.

With `Cc1[nH]c(/C=C2\C(=O)Nc3ccc(F)cc32)c(C)c1C(=O)N[C@H]1CCN(C(=O)N(C)C)C1` [vorolanib, Vorolanib] as the compound, how does the “patients with grade 3 or higher events” value ([4]; across 100 to 250 mg dose cohort) read?
Its value is 7 out of 19.

And the “recommended dose for monotherapy” value [4]?
The value was 200 mg.

What about the MTD ([4]; monotherapy 50–250 mg once daily, Chinese patients) of the same compound?
The MTD was “not achieved”.

And the “dose-limited toxicity (DLT)” value ([4]; monotherapy, China)?
The value was “No dose-limited toxicity (DLT) was observed”.

And the pIC50 [5]?
The pIC50 was 8.95 to 9.89.

What about the “grade 4 AEs or deaths related to vorolanib” value [6, 12] of the same compound?
The value was “no grade 4 AEs or deaths related to vorolanib was reported”.

And the “treatment-related grade 3 adverse event proteinuria” value [6, 12]?
The value was 4%.

And the “apparent saturation of absorption (dose)” value ([6]; monotherapy tablet once daily)?
Its value is 400 to 800 mg.

And the MTD ([6]; monotherapy tablet, dose range 50–800 mg once daily, solid tumors)?
Its MTD is “not achieved”.

And the “maximum tolerated dose (MTD)” value ([6]; monotherapy, dose range 20 to 400 mg daily)?
The value was “without achieving the most tolerated dose (MTD)”.

And the “recommended dose of monotherapy” value ([6]; once daily, patients with advanced cancer)?
Its value is 400 mg.

And the half-life [7]?
The half-life was 284 to 773 min.

And the “patients with dose interruption” value [8]?
Its value is “fourteen”.

And the “patients with dose reduction” value [8]?
Its value is “four”.

For `CO[C@H]1C[C@@H]2CC[C@@H](C)[C@@](O)(O2)C(=O)C(=O)N2CCCC[C@H]2C(=O)O[C@H]([C@H](C)C[C@@H]2CC[C@@H](OCCO)[C@H](OC)C2)CC(=O)[C@H](C)/C=C(\C)[C@@H](O)[C@@H](OC)C(=O)[C@H](C)C[C@H](C)/C=C/C=C/C=C/1C` [everolimus], which “median PFS” value [1, 10] is on record?
The value was 4.4–8.3 months.

What about the “median PFS” value [1, 11] of the same compound?
Its value is 3.8–7.4 months.

What about the “median PFS” value [3] of the same compound?
Its value is 5.5 months.

What about the “patients with grade 3 and 4 events” value [9] of the same compound?
Its value is 50%.

And the “patients with dose interruption” value [8]?
The value was “eight”.
